{
  "source": "ChEMBL document CHEMBL1134485",
  "about": "“Diguanidino and \"reversed\" diamidino 2,5-diarylfurans as antimicrobial agents” (2001)",
  "key": {"[1]": {"test_system": "Aspergillus fumigatus", "assay": "Minimum inhibitory concentration required to inhibit 100% inoculum of Aspergillus fumigatus 168.95", "format": "functional"}, "[2]": {"test_system": "Aspergillus flavus", "assay": "Minimum inhibitory concentration required to inhibit 100% inoculum of Aspergillus flavus 194.99", "format": "functional"}, "[3]": {"test_system": "Nucleic Acid"}, "[4]": {"test_system": "Nucleic Acid", "remark": "listed apart in the source"}, "[5]": {"test_system": "Aspergillus fumigatus", "assay": "Minimum inhibitory concentration required to inhibit 80% inoculum of Aspergillus fumigatus 165.86", "format": "functional"}, "[6]": {"test_system": "Candida albicans", "assay": "Minimum inhibitory concentration required to inhibit 100% inoculum of Candida albicans 149.97", "format": "functional"}, "[7]": {"test_system": "Aspergillus fumigatus", "assay": "Minimum inhibitory concentration required to inhibit 100% inoculum of Aspergillus fumigatus 153.90", "format": "functional"}, "[8]": {"test_system": "Cryptococcus neoformans", "assay": "Minimum inhibitory concentration required to inhibit 80% inoculum of Cryptococcus neoformans H99", "format": "functional", "how_it_was_run": "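Broth macrodilution following NCCLS M27-T, drug dilutions 100 to 0.09 µg/mL, in RPMI 1640 with glutamine, no bicarbonate, MOPS 0.165 M, pH 7.0. Inoculum grown at 35 °C, 0.5 × 10³ to 2.5 × 10³ CFU/mL, incubated at 35 °C and interpreted at […]. MIC80 is the lowest concentration with turbidity […] of the growth control.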"}, "[9]": {"test_system": "Candida albicans", "assay": "Minimum fungicidal concentration against Candida albicans 149.97", "format": "functional", "how_it_was_run": "(§1)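 Yeast MFC: after broth macrodilution (RPMI 1640/MOPS pH 7.0, 0.5 × 10³ to 2.5 × 10³ CFU/mL, 35 °C, 48 h or 72 h for C. neoformans, drug 100 to 0.09 µg/mL), 100 µL from tubes with complete inhibition plated on Sabouraud agar; lowest concentration yielding three or fewer colonies recorded.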"}, "[10]": {"test_system": "Candida albicans", "assay": "Minimum inhibitory concentration required to inhibit 100% inoculum of Candida albicans 126.97", "format": "functional"}, "[11]": {"test_system": "Cryptococcus neoformans", "assay": "Minimum inhibitory concentration required to inhibit 100% inoculum of Cryptococcus neoformans H99", "format": "functional"}, "[12]": {"test_system": "Candida albicans", "assay": "In vitro minimum inhibitory concentration against Candida albicans.", "format": "functional"}, "[13]": {"test_system": "Candida albicans", "assay": "Minimum inhibitory concentration required to inhibit 80% inoculum of Candida albicans 126.97", "format": "functional", "how_it_was_run": "(§2)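 Broth macrodilution following NCCLS M27-T, drug dilutions 100 to 0.09 µg/mL, in RPMI 1640 with glutamine, no bicarbonate, buffered to pH 7.0 with 0.165 M MOPS. Inoculum grown at 35 °C, adjusted to 0.5 × 10³ to 2.5 × 10³ CFU/mL, incubated at 35 °C and read at 48 h. MIC80 is the lowest concentration giving […] visual turbidity relative to the growth-control tube.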"}, "[14]": {"test_system": "Aspergillus flavus", "assay": "Minimum fungicidal concentration against Aspergillus flavus 194.99", "format": "functional", "how_it_was_run": "(§3)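 Mould MFC: 100 µL aliquots from macrodilution tubes (RPMI 1640/MOPS pH 7.0, 0.5 × 10³ to 2.5 × 10³ CFU/mL conidial inoculum, 30 °C, 48-72 h, drug 100 to 0.09 µg/mL) showing complete growth inhibition plated on Sabouraud agar; MFC taken as lowest drug concentration giving three or fewer colonies.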"}, "[15]": {"test_system": "Aspergillus fumigatus", "assay": "Antimicrobial activity against Aspergillus fumigatus (MIC)", "format": "functional"}, "[16]": {"test_system": "Candida albicans", "assay": "Minimum fungicidal concentration against Candida albicans 126.97", "format": "functional", "how_it_was_run": "as §1"}, "[17]": {"test_system": "Rhizopus arrhizus", "assay": "Minimum inhibitory concentration required to inhibit 100% inoculum of Rhizopus arrhizus 117.89", "format": "functional"}, "[18]": {"test_system": "Aspergillus fumigatus", "assay": "Minimum fungicidal concentration against Aspergillus fumigatus 153.90", "format": "functional", "how_it_was_run": "as §3"}, "[19]": {"test_system": "Cryptococcus neoformans", "assay": "Minimum fungicidal concentration against Cryptococcus neoformans H99", "format": "functional", "how_it_was_run": "as §1"}, "[20]": {"test_system": "Candida albicans", "assay": "Minimum fungicidal concentration against Candida albicans 117.00", "format": "functional", "how_it_was_run": "as §1"}, "[21]": {"test_system": "Fusarium solani", "assay": "Minimum inhibitory concentration required to inhibit 80% inoculum of Fusarium solani 152.89", "format": "functional", "how_it_was_run": "(§4)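 Mould broth macrodilution, drug dilutions 100 to 0.09 µg/mL, in RPMI 1640 buffered at pH 7.0 with 0.165 M MOPS. Isolates are grown on Sabouraud dextrose agar at 30 °C for 4-14 days. Conidia are harvested in 0.85% NaCl/0.05% Tween 80, counted by hemocytometer, and diluted to 0.5 × 10³ to 2.5 × 10³ CFU/mL. Cultures incubated at 30 °C for 48-72 h until the control grows. MIC80 read visually against the growth control.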"}, "[22]": {"test_system": "Candida albicans", "assay": "Minimum inhibitory concentration required to inhibit 80% inoculum of Candida albicans 149.97", "format": "functional", "how_it_was_run": "as §2"}, "[23]": {"test_system": "Aspergillus flavus", "assay": "Minimum inhibitory concentration required to inhibit 80% inoculum of Aspergillus flavus 107.96", "format": "functional"}, "[24]": {"test_system": "Aspergillus fumigatus", "assay": "Minimum inhibitory concentration required to inhibit 100% inoculum of Aspergillus fumigatus 119.00", "format": "functional"}, "[25]": {"test_system": "Aspergillus flavus", "assay": "Minimum inhibitory concentration required to inhibit 80% inoculum of Aspergillus flavus 194.99", "format": "functional"}, "[26]": {"test_system": "Aspergillus flavus", "assay": "Minimum inhibitory concentration required to inhibit 100% inoculum of Aspergillus flavus 107.96", "format": "functional"}, "[27]": {"test_system": "Fusarium solani", "assay": "Minimum fungicidal concentration against Fusarium solani 152.89", "format": "functional", "how_it_was_run": "as §3"}, "[28]": {"test_system": "Aspergillus fumigatus", "assay": "Minimum fungicidal concentration against Aspergillus fumigatus 119.00", "format": "functional", "how_it_was_run": "as §3"}, "[29]": {"test_system": "Rhizopus arrhizus", "assay": "Minimum inhibitory concentration required to inhibit 80% inoculum of Rhizopus arrhizus 117.89", "format": "functional", "how_it_was_run": "as §4"}, "[30]": {"test_system": "Aspergillus fumigatus", "assay": "Minimum inhibitory concentration required to inhibit 80% inoculum of Aspergillus fumigatus 153.90", "format": "functional"}, "[31]": {"test_system": "Aspergillus fumigatus", "assay": "In vitro minimum fungicidal concentration required to inhibit Aspergillus fumigatus(MFC)", "format": "functional", "how_it_was_run": "as §3"}},
  "data": [
    {"molecule": "Cc1ccc(C(=N)Nc2ccc(-c3ccc(-c4ccc(NC(=N)c5ccc(C)cn5)cc4C)o3)c(C)c2)nc1", "values": [
      {"measurement": "MIC", "setting": "[1]", "result": 50, "unit": "µg/mL"},
      {"measurement": "MIC", "setting": "[2]", "result": 6.25, "unit": "µg/mL"},
      {"measurement": "ΔTm", "setting": "[3]", "result": 24.3},
      {"measurement": "ΔTm", "setting": "[4]", "result": 10.8},
      {"measurement": "MIC", "setting": "[5]", "result": 50, "unit": "µg/mL"},
      {"measurement": "MIC", "setting": "[6]", "result": 1.56, "unit": "µg/mL"},
      {"measurement": "MIC", "setting": "[7]", "result": 50, "unit": "µg/mL"},
      {"measurement": "MIC", "setting": "[8]", "result": 1.56, "unit": "µg/mL"},
      {"measurement": "MFC", "setting": "[9]", "result": 6.25, "unit": "µg/mL"},
      {"measurement": "MIC", "setting": "[10]", "result": 3.12, "unit": "µg/mL"},
      {"measurement": "MIC", "setting": "[11]", "result": 1.56, "unit": "µg/mL"},
      {"measurement": "MIC", "setting": "[12]", "result": "≤ 1", "unit": "µg/mL"},
      {"measurement": "MIC", "setting": "[13]", "result": 1.56, "unit": "µg/mL"},
      {"measurement": "MFC", "setting": "[14]", "result": "> 100", "unit": "µg/mL"},
      {"measurement": "MIC", "setting": "[15]", "result": 10, "unit": "µg/mL"},
      {"measurement": "MFC", "setting": "[16]", "result": 3.12, "unit": "µg/mL"},
      {"measurement": "MIC", "setting": "[17]", "result": 1.56, "unit": "µg/mL"},
      {"measurement": "MFC", "setting": "[18]", "result": "> 100", "unit": "µg/mL"},
      {"measurement": "MFC", "setting": "[19]", "result": "> 100", "unit": "µg/mL"},
      {"measurement": "MFC", "setting": "[20]", "result": 25, "unit": "µg/mL"},
      {"measurement": "MIC", "setting": "[21]", "result": 3.12, "unit": "µg/mL"},
      {"measurement": "MIC", "setting": "[22]", "result": 0.78, "unit": "µg/mL"},
      {"measurement": "MIC", "setting": "[23]", "result": 3.12, "unit": "µg/mL"},
      {"measurement": "MIC", "setting": "[24]", "result": 50, "unit": "µg/mL"},
      {"measurement": "MIC", "setting": "[25]", "result": 3.12, "unit": "µg/mL"},
      {"measurement": "MIC", "setting": "[26]", "result": 50, "unit": "µg/mL"},
      {"measurement": "MFC", "setting": "[27]", "result": 50, "unit": "µg/mL"},
      {"measurement": "MFC", "setting": "[28]", "result": "> 100", "unit": "µg/mL"},
      {"measurement": "MIC", "setting": "[29]", "result": 0.78, "unit": "µg/mL"},
      {"measurement": "MIC", "setting": "[30]", "result": 3.12, "unit": "µg/mL"},
      {"measurement": "MFC", "setting": "[31]", "result": "> 100", "unit": "µg/mL"}
    ]}
  ]
}
